Experimental data reported in PubChem BioAssay AID1046 (PCMD, 2008).
In all, about 220,000 compounds went through this assay and about 560 (0.25%) were called active. For the sample, actives were picked, then their nearest neighbours and some compounds at random. Unmarked numbers belong to inactive results.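 The calls were made as follows: active = inhibition at or above 40%; inactive = inhibition below 40%.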

Target: Prothrombin (Homo sapiens) (UniProt P00734)
Test: blockers of thrombin peptide substrate cleavage – biochemical, 1536-well, fluorogenic AMC substrate, counter-screen for coagulation protease inhibitor project, primary screen (AID 1046);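 also: 0% = enzyme with no compound and 100% = wells without enzyme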
Conditions: alpha-thrombin, Boc-VPR-AMC fluorogenic substrate cleavage; at 5 µM; stronger effect = higher value
Summary of the method: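 Material: human alpha-thrombin protein; Also added: Boc-VPR-AMC substrate, 15 µM final; Timing: enzyme reaction carried out at room temperature; Signal: fluorescence, ex 355 nm, em 460 nm; Measure: % inhibition of thrombin; Controls: enzyme without compound as high, wells lacking enzyme as low.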

| Compound | inhibition |
| --- | --- |
| O=C(Nc1ccc(F)cc1)c1cc2c(s1)CCCC2 | -1.36% |
| CN(C)C(CNC(=O)c1cccc(C#N)c1)c1ccco1 (centres undefined) | -12.4% |
| CCS(=O)(=O)N1Cc2ccccc2CC1C(=O)Nc1nc2ccc(F)cc2s1 (centres undefined) | -4.77% |
| Cc1nc2cc(NC(=O)Nc3cccc(F)c3)ccc2n1C | 13.7% |
| CCOC(=O)CSc1ccccn1 | -0.12% |
| CCc1nnc(NC(=O)CCC(=O)NCc2ccccc2OC)s1 | 2.56% |
| Cc1noc(C)c1S(=O)(=O)N1CCCC(C(=O)Nc2nccs2)C1 (centres undefined) | -1.5% |
| CCc1nnc(NC(=O)CCN(c2ccc(C)cc2)S(=O)(=O)c2ccccc2)s1 | 47.5% (active) |
| COCCNC(=O)Cn1cc(C(=O)c2cccs2)c2ccccc21 | 0.65% |
| Cc1ccc2cc(C)c(N3CCC(C)CC3)nc2c1 | -2.54% |
| Cc1c([N+](=O)[O-])c(N)nn1C | 5.35% |
| O=S(=O)(c1cccc(C(F)(F)F)c1)N1CCN(c2cnccn2)CC1 | 2.6% |
| Cc1nc(Cl)c2oc3ccccc3c2n1 | 104% (active) |
| Cc1ccc(NC(=O)C2CCCN(S(=O)(=O)c3c(C)noc3C)C2)c(C)c1 (centres undefined) | -4.66% |
| CN(C(=O)CSc1nnc(Nc2ccccc2)s1)C1CCS(=O)(=O)C1 (centres undefined) | -0.79% |
| O=C(Nc1nnc(COc2ccccc2)s1)Nc1ccccc1F | 1.51% |
| C=C(C)COc1ccc(-c2nc(N)ncc2-c2ccccc2OC)c(O)c1 | -2.7% |
| CCc1ccccc1NC(=O)CN(C)S(=O)(=O)c1ccc2c(c1)c(=O)n(C)c(=O)n2C | -7.84% |
| O=C(Cn1c2[n+](c3ccc(C(F)(F)F)cc31)CCCCC2)Nc1c(F)cccc1F | -11.3% |
| C=CCN(C(=O)Nc1ccc2oc(C)nc2c1)c1ccccc1 | -2.2% |
| CCCN1C(=O)C(Cc2nc3ccccc3c(=O)n2-c2ccccc2)c2cc(C)ccc21 (centres undefined) | -0.44% |
| O=C(CSc1nnnn1-c1ccc(O)cc1)c1ccc(F)cc1 | -1.4% |
| CN(c1ccc(OCC(=O)OCC(=O)Nc2cccc([N+](=O)[O-])c2)cc1)S(=O)(=O)c1ccc(F)cc1 | 2.69% |
| Cc1cc(C(=O)COc2ccccc2[N+](=O)[O-])c(C)n1-c1cccc(S(=O)(=O)N2CCOCC2)c1 | 5.89% |
| CCc1ccc(CNC(=O)CCc2nc(-c3cccs3)no2)cc1 | 6.55% |
| CCOC(=O)c1nnn2c3ccccc3c(=O)n(C)c12 | -5.13% |
| COC(=O)Cn1cc(C(=O)c2cccs2)c2ccccc21 | 47% (active) |
| O=C(c1ccccc1Cl)N(Cc1ccccc1F)N1C(=O)CCCC1=O | -0.77% |
| Nc1nc(NCCCN2CCOCC2)nc(Nc2ccccc2)c1[N+](=O)[O-] | -6.41% |
